Active and inactive are the calls of the source. The calls are words filed in the database; no cut-off is given here.
Legend:
[1] = biological target: T1, Glucocorticoid receptor (Homo sapiens) (UniProt P04150); test: Antagonist activity at recombinant GR LBD expressed in HEK293T cells co-expressing GAL4 DBD assessed as inhibition of dexamethasone-induced transactivation at 20 uM by luciferase reporter gene assay; assay type: functional, cell-based; conditions: HEK-293T
T1 sequence (whole entry): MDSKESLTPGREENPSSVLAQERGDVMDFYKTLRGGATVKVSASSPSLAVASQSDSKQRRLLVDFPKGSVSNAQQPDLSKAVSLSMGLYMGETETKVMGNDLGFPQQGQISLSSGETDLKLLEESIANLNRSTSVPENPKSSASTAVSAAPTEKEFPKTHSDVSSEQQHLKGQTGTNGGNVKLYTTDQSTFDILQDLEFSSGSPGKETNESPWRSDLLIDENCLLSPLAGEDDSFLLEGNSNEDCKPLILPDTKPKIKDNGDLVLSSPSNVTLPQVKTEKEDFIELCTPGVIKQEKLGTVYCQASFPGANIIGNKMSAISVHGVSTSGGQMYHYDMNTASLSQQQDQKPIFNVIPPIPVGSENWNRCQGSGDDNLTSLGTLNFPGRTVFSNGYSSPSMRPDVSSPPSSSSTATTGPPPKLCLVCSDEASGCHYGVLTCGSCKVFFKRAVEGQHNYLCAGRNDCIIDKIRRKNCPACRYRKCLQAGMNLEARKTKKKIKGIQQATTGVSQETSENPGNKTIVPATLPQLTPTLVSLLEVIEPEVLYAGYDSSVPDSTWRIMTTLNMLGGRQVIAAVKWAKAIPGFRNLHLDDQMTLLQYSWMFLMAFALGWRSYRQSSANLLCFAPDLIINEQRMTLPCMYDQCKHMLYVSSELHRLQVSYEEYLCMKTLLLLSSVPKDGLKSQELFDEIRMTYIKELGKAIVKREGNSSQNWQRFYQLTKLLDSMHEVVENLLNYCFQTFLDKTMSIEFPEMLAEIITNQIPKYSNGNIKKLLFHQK
Procedure, shortened: (§1)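 One-hybrid assay in HEK293T cells cotransfected with a Gal4 DBD–NR-LBD fusion (RXRα, LXRα, GR, PR, PPARδ or PPARγ) plus UAS-TK-Luc reporter. Compound was 20 μM, given alone or with agonist: 9cRA 0.1 μM (RXRα), TO901317 0.5 μM (LXRα), dexamethasone 50 nM (GR), progesterone 100 nM (PR), GW1516 10 μM (PPARδ), rosiglitazone 10 μM (PPARγ). Luciferase read-out; three independent experiments.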

[2] = Binding affinity to FXRalphaLBD assessed as increase in thermal stability
Procedure, shortened: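 DSC with 2 mg/mL FXRαLBD in 20 mM Tris-HCl, 50 mM NaCl, pH 8.0, with DMSO or compound at a compound:protein ratio of 5:1, against the dialysis buffer as reference. Scan was 10–110 °C at 90 °C/h, giving Tm.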

Mus musculus = test: Reduction of serum triglyceride level in cholesterol-fed C57BL/6 mouse at 100 mg/kg, po after 10 days; assay type: functional; parameters: scale not given: the % may be the effect or the level left
Procedure, shortened: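 Male C57BL/6 mice, 8–12 weeks old, were randomized into five groups of nine. Control mice had ground chow; the other groups had chow with 2% cholesterol. Compound (50 or 100 mg/kg) or reference (100 mg/kg) was suspended in 0.5% CMC-Na and given by oral gavage; control and vehicle mice got 0.5% CMC-Na. Serum and hepatic triglyceride and total cholesterol were measured.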

[3] = biological target: T2, Bile acid receptor (Homo sapiens) (UniProt Q96RI1); test: Antagonist activity at human FXR in human HepG2 cells assessed as reduction in cholesterol level at 10 uM after 24 hrs; assay type: functional, cell-based
T2 sequence (whole entry): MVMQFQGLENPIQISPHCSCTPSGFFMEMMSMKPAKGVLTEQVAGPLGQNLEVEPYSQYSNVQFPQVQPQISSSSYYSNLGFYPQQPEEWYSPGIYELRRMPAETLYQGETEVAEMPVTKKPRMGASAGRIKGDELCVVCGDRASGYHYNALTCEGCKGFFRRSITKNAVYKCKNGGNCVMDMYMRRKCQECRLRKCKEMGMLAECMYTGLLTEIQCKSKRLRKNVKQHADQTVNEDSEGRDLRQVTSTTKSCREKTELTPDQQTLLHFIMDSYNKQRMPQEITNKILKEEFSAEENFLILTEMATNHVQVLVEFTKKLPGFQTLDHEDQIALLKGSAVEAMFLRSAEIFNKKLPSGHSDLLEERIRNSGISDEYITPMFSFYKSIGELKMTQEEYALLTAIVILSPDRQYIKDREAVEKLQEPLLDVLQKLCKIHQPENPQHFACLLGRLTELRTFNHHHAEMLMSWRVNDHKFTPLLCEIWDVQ
Procedure, shortened: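 HepG2 cells were serum-starved overnight in FBS-free DMEM, then given DMSO or compound for 24 h in serum-free DMEM. Cells were lysed in RIPA buffer, sonicated on ice and centrifuged at 12000 rpm, 4 °C. Triglyceride and total cholesterol in the cleared lysate were measured by kits, with total protein by BCA. At least three experiments.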

[4] = biological target: T3, Peroxisome proliferator-activated receptor delta (Homo sapiens) (UniProt Q03181); test: Antagonist activity at recombinant PPARdelta LBD expressed in HEK293T cells co-expressing GAL4 DBD assessed as inhibition of GW1516-induced transactivation at 20 uM by luciferase reporter gene assay; assay type: functional, cell-based; conditions: HEK-293T; procedure, shortened: as §1
T3 sequence (whole entry): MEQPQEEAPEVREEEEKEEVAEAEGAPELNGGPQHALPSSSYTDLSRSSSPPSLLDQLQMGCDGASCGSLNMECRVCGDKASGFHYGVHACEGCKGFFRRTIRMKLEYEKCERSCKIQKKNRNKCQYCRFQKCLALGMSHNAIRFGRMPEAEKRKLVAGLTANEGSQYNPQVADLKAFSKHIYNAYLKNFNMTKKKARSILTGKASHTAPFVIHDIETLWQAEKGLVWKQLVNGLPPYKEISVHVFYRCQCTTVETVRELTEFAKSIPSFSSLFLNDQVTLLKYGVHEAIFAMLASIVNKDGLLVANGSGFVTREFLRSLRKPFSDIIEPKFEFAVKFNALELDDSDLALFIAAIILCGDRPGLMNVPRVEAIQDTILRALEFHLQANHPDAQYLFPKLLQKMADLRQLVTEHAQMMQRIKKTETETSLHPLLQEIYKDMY

In the case of COc1cc(/C=C2\C(=O)N(c3cccc([N+](=O)[O-])c3)N=C2c2ccccc2)ccc1O, the inhibition [1] is reported as “inactive”, the Tm [2] is reported as 58.7 °C and the Activity (Mus musculus) is reported as 60.3%. For the same molecule, the inhibition [3] was 27.1% and the inhibition [4] was “inactive”.

From ChEMBL document CHEMBL2169822, “Discovery and optimization of 1,3,4-trisubstituted-pyrazolone derivatives as novel, potent, and nonsteroidal farnesoid X receptor (FXR) selective antagonists” (J Med Chem, 2012)
